ChEMBL document CHEMBL5344463, “Design, Synthesis, and Antifungal Activity of 3-Substituted-2(5H)-Oxaboroles” (ACS Med Chem Lett, 2024)
In brackets after ≈: the same amount, converted by molar mass. Activity calls are given as the source filed them. No cut-off for these calls is given here.

System: Saccharomyces cerevisiae
Experiment: Antimicrobial activity against Saccharomyces cerevisiae assessed as growth inhibition at 50 ug/ml in liquid medium by liquid MIC assay
Type: functional, organism-based
Settings: dose 50.0 µg/ml
Summary of the method: (§1)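 Single-concentration liquid-medium growth screen of non-spore-forming microbes, run at 50 and 12.5 μg/mL. Growth is read by absorbance.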

Q: How did the Activity turn out when `OB1OCC=C1c1cccc(Br)c1` was run?
A: Its Activity is “Active”.

Q: `OB1OCC=C1c1ccc2occc2c1` was tested. Which Activity did it give?
A: The Activity was “Active”.

Q: For `COc1cccc(C2=CCOB2O)c1`, which Activity is on record?
A: The Activity was “Active”.

Q: `Cc1cccc(C2=CCOB2O)c1` was tested. Which Activity did it give?
A: Its Activity is “Active”.

Q: How did the Activity turn out when `OB1OCC=C1c1ccccc1` was run?
A: The Activity was “Active”.

Q: `OB1OCC=C1c1cccc(Cl)c1` was tested. Which Activity did it give?
A: Its Activity is “Active”.

Q: Which Activity does the source give for `OB1OCC=C1c1ccc(Br)cc1` here?
A: Its Activity is “Active”.

Q: How did the Activity turn out when `Cc1ccc(C2=CCOB2O)cc1` was run?
A: Its Activity is “Active”.

Q: How did the Activity turn out when `OB1OCC=C1c1ccc(OC(F)(F)F)cc1` was run?
A: The Activity was “Active”.

Q: For `OB1OCC=C1c1ccc(Cl)cc1`, which Activity is on record?
A: The Activity was “Active”.

Q: For `OB1OCC=C1C1=CCCCC1`, which Activity is on record?
A: Its Activity is “Active”.

Q: `OB1OCC=C1c1ccccc1Cl` was tested. Which Activity did it give?
A: The Activity was “Active”.

Q: Which Activity does the source give for `CCCc1ccc(C2=CCOB2O)cc1` here?
A: Its Activity is “Active”.

Q: For `OB1OCC=C1c1ccccc1F`, which Activity is on record?
A: The Activity was “Active”.

Q: For `Cc1cc(F)cc(C2=CCOB2O)c1`, which Activity is on record?
A: Its Activity is “Active”.

Q: `OB1OCC=C1c1cccc(F)c1` was tested. Which Activity did it give?
A: The Activity was “Active”.

Q: For `OB1OCC=C1c1cccc(I)c1`, which Activity is on record?
A: Its Activity is “Active”.

Q: With `OB1OCC=C1c1cccs1` as the compound, how does the Activity read?
A: Its Activity is “Active”.

System: Saccharomyces cerevisiae
Experiment: Antimicrobial activity against Saccharomyces cerevisiae assessed as growth inhibition incubated for 48 hrs in solid agar medium by solid MIC assay
Type: functional
Settings: not given

Q: How did the MIC turn out when NYSTATIN was run?
A: The MIC was 1.56 µg/mL.

System: Bacillus cereus
Experiment: Antibacterial activity against Bacillus cereus assessed as growth inhibition incubated for 48 hrs in solid agar medium by solid MIC assay
Type: functional
Settings: not given

Q: Which MIC does the source give for NYSTATIN here?
A: The MIC was greater than 50 µg/mL.

System: H9c2
Experiment: Cytotoxicity against rat H9c2 cells assessed as cell viability at 100 uM incubated for 24 hrs by CCk8 dye assay
Type: toxicity, cell-based
Settings: h9c2, 24 h
Summary of the method: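 Rat myoblast H9c2 cells are exposed to 100 μM compound for 24 h. Viability is normalized to PBS no-treatment control. Values are mean ± SEM, n = 3.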

Q: For `OB1OCC=C1c1cccc(Br)c1`, which Activity is on record?
A: The Activity was “Non-Toxic”.

Q: For `OB1OCC=C1c1ccc2occc2c1`, which Activity is on record?
A: The Activity was “Non-Toxic”.

Q: Which Activity does the source give for `OB1OCC=C1c1ccc(F)cc1` here?
A: The Activity was “Non-Toxic”.

Q: Which Activity does the source give for `OB1OCC=C1c1ccc2ccccc2c1` here?
A: Its Activity is “Non-Toxic”.

Q: `Cc1cccc(C2=CCOB2O)c1` was tested. Which Activity did it give?
A: Its Activity is “Non-Toxic”.

Q: For `CC(C)(C)c1ccc(C2=CCOB2O)cc1`, which Activity is on record?
A: The Activity was “Non-Toxic”.

Q: With `OB1OCC=C1c1cccc(Cl)c1` as the compound, how does the Activity read?
A: The Activity was “Non-Toxic”.

Q: For `OB1OCC=C1c1ccc(Br)cc1`, which Activity is on record?
A: Its Activity is “Non-Toxic”.

Q: With `Cc1ccc(C2=CCOB2O)cc1` as the compound, how does the Activity read?
A: Its Activity is “Non-Toxic”.

Q: Which Activity does the source give for `OB1OCC=C1c1ccc(OC(F)(F)F)cc1` here?
A: The Activity was “Non-Toxic”.

Q: For `OB1OCC=C1c1ccc(Cl)cc1`, which Activity is on record?
A: Its Activity is “Non-Toxic”.

Q: For `OB1OCc2cc(F)ccc21` [TAVABOROLE], which Activity is on record?
A: Its Activity is “Non-Toxic”.

Q: Which Activity does the source give for `CCCc1ccc(C2=CCOB2O)cc1` here?
A: The Activity was “Non-Toxic”.

Q: `OB1OCC=C1c1ccccc1F` was tested. Which Activity did it give?
A: Its Activity is “Non-Toxic”.

Q: Which Activity does the source give for `Cc1cc(F)cc(C2=CCOB2O)c1` here?
A: Its Activity is “Non-Toxic”.

Q: For `OB1OCC=C1c1cccc(F)c1`, which Activity is on record?
A: Its Activity is “Non-Toxic”.

Q: How did the Activity turn out when `OB1OCC=C1c1cccc(I)c1` was run?
A: The Activity was “Non-Toxic”.

System: Erythrocyte
Experiment: Hemolytic activity in sheep erythrocytes assessed as cell lysis at 50 to 100 uM measured after 1 hr
Type: toxicity, cell-based, Ovis aries
Settings: dose 50-100 µM
Summary of the method: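 Erythrocytes are exposed to compound at 50 and 100 μM for 1 h. Lysis is normalized to a Triton X-100 positive control. Values are mean ± SEM, n = 3.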

Q: `OB1OCC=C1c1cccc(Br)c1` was tested. Which Activity did it give?
A: The Activity was “Non-Toxic”.

Q: Which Activity does the source give for `OB1OCC=C1c1ccc2occc2c1` here?
A: Its Activity is “Non-Toxic”.

Q: With `OB1OCC=C1c1ccc(F)cc1` as the compound, how does the Activity read?
A: Its Activity is “Non-Toxic”.

Q: With `OB1OCC=C1c1ccc2ccccc2c1` as the compound, how does the Activity read?
A: The Activity was “Non-Toxic”.

Q: Which Activity does the source give for `Cc1cccc(C2=CCOB2O)c1` here?
A: Its Activity is “Non-Toxic”.

Q: For `CC(C)(C)c1ccc(C2=CCOB2O)cc1`, which Activity is on record?
A: Its Activity is “Non-Toxic”.

Q: With `OB1OCC=C1c1cccc(Cl)c1` as the compound, how does the Activity read?
A: The Activity was “Non-Toxic”.

Q: How did the Activity turn out when `OB1OCC=C1c1ccc(Br)cc1` was run?
A: Its Activity is “Non-Toxic”.

Q: For `Cc1ccc(C2=CCOB2O)cc1`, which Activity is on record?
A: Its Activity is “Non-Toxic”.

Q: For `OB1OCC=C1c1ccc(OC(F)(F)F)cc1`, which Activity is on record?
A: Its Activity is “Non-Toxic”.

Q: `OB1OCC=C1c1ccc(Cl)cc1` was tested. Which Activity did it give?
A: The Activity was “Non-Toxic”.

Q: Which Activity does the source give for `OB1OCc2cc(F)ccc21` [TAVABOROLE] here?
A: Its Activity is “Non-Toxic”.

Q: `CCCc1ccc(C2=CCOB2O)cc1` was tested. Which Activity did it give?
A: Its Activity is “Non-Toxic”.

Q: For `OB1OCC=C1c1ccccc1F`, which Activity is on record?
A: The Activity was “Non-Toxic”.

Q: For `Cc1cc(F)cc(C2=CCOB2O)c1`, which Activity is on record?
A: Its Activity is “Non-Toxic”.

Q: For `OB1OCC=C1c1cccc(F)c1`, which Activity is on record?
A: Its Activity is “Non-Toxic”.

Q: For `OB1OCC=C1c1cccc(I)c1`, which Activity is on record?
A: The Activity was “Non-Toxic”.

System: Penicillium chrysogenum
Experiment: Antifungal activity against Penicillium chrysogenum assessed as growth inhibition incubated for 48 hrs in solid agar medium by solid MIC assay
Type: functional
Settings: not given
Summary of the method: (§2)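 Dose-dependent solid-agar MIC assay for spore-forming fungi (liquid media unusable because mycelia clump and block absorbance). Compound tested at […] in agar. Fungal growth scored visually as white mycelia on the plates. MIC is taken from biological replicates.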

Q: For NYSTATIN, which MIC is on record?
A: The MIC was 1.56 µg/mL.

System: Pseudomonas aeruginosa
Experiment: Antibacterial activity against Pseudomonas aeruginosa deltaMexAB-OprM assessed as growth inhibition incubated for 48 hrs in solid agar medium by solid MIC assay
Type: functional
Settings: not given

Q: For NYSTATIN, which MIC is on record?
A: Its MIC is greater than 50 µg/mL.

System: Staphylococcus aureus
Experiment: Antibacterial activity against methicillin-resistant Staphylococcus aureus assessed as growth inhibition incubated for 48 hrs in solid agar medium by solid MIC assay
Type: functional
Settings: not given

Q: How did the MIC turn out when NYSTATIN was run?
A: Its MIC is greater than 50 µg/mL.

Q: `OB1OCc2cc(F)ccc21` [TAVABOROLE] was tested. Which MIC did it give?
A: Its MIC is greater than 50 µg/mL.

System: Aspergillus flavus
Experiment: Antifungal activity against Aspergillus flavus assessed as growth inhibition incubated for 48 hrs in solid agar medium by solid MIC assay
Type: functional
Settings: not given
Summary of the method: as §2

Q: How did the MIC turn out when NYSTATIN was run?
A: The MIC was 2.6 µg/mL.

System: Candida albicans
Experiment: Antifungal activity against Candida albicans assessed as growth inhibition incubated for 48 hrs in solid agar medium by solid MIC assay
Type: functional
Settings: not given

Q: For NYSTATIN, which MIC is on record?
A: Its MIC is 0.78 µg/mL.

System: Escherichia coli
Experiment: Antibacterial activity against Escherichia coli ATCC 25922 assessed as growth inhibition incubated for 48 hrs in liquid medium by microbroth dilution assay
Settings: ATCC 25922, 48 h

Q: Which MIC does the source give for `OB1OCC=C1c1ccc(F)cc1` here?
A: The MIC was 42 µg/mL (≈ 236 µM).

Q: With `Cc1ccc(C2=CCOB2O)cc1` as the compound, how does the MIC read?
A: The MIC was 42 µg/mL (≈ 241 µM).

Q: How did the MIC turn out when `Cc1cc(F)cc(C2=CCOB2O)c1` was run?
A: The MIC was greater than 50 µg/mL.

Q: For `OB1OCC=C1c1cccs1`, which MIC is on record?
A: The MIC was 42 µg/mL (≈ 253 µM).

System: Trichophyton mentagrophytes
Experiment: Antifungal activity against Trichophyton mentagrophytes assessed as growth inhibition incubated for 48 hrs in solid agar medium by solid MIC assay
Type: functional
Settings: not given
Summary of the method: as §2

Q: Which MIC does the source give for NYSTATIN here?
A: Its MIC is 3.13 µg/mL.

System: Staphylococcus aureus
Experiment: Antibacterial activity against methicillin-resistant Staphylococcus aureus assessed as growth inhibition at 50 ug/ml in liquid medium by liquid MIC assay
Type: functional, organism-based
Settings: dose 50.0 µg/ml
Summary of the method: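 Single-point growth-inhibition screen in liquid medium against nonspore-forming organisms. Compound tested at 50 and 12.5 μg/mL, growth read by absorbance, and reported at the 50 μg/mL level.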

Q: For `OB1OCC=C1c1cccc(I)c1`, which Activity is on record?
A: The Activity was “inactive”.

System: Candida albicans
Experiment: Antifungal activity against Candida albicans assessed as growth inhibition at 50 ug/ml in liquid medium by liquid MIC assay
Type: functional, organism-based
Settings: dose 50.0 µg/ml
Summary of the method: as §1

Q: How did the Activity turn out when `OB1OCC=C1c1cccc(Br)c1` was run?
A: Its Activity is “Active”.

Q: Which Activity does the source give for `OB1OCC=C1c1ccc2occc2c1` here?
A: Its Activity is “Active”.

Q: For `OB1OCC=C1c1ccc(F)cc1`, which Activity is on record?
A: The Activity was “Active”.

Q: How did the Activity turn out when `OB1OCC=C1c1ccc(Br)cc1` was run?
A: Its Activity is “Active”.

Q: For `OB1OCC=C1c1ccc(OC(F)(F)F)cc1`, which Activity is on record?
A: Its Activity is “Active”.

Q: Which Activity does the source give for `OB1OCC=C1c1ccc(Cl)cc1` here?
A: Its Activity is “Active”.

Q: `OB1OCC=C1c1cccc(I)c1` was tested. Which Activity did it give?
A: Its Activity is “Active”.
